# Screening results deposited in PubChem BioAssay by Sanford-Burnham Center for Chemical Genomics.
# This is a sample that favours compounds with a hit; in the whole collection about 4.4% have one here.
# SENP1 FRET inh: blocks the human SENP1 SUMO protease catalytic domain; recombinant SENP1 catalytic domain, CyPet-SUMO1-YPet FRET cleavage; 0.21% of 360,000 active; inhibition, % at 10 µM; Q9P0U3;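 active means inhibition at least 30% at 10 µM, raw YFP signal under a set limit, fluorescence ratio 0.5 to 1.5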;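 further: 0% = enzyme with DMSO and 100% = no enzyme wells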
# Target sequence (Q9P0U3 419-644 limits assumed): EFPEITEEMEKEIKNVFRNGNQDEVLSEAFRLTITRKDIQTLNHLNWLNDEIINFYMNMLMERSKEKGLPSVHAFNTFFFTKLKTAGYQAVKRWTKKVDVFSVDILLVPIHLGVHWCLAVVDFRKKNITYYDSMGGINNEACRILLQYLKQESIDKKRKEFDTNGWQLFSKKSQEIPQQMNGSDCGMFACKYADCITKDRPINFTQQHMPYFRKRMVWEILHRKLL
#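 system = hSENP1 catalytic domain, recombinant | reagent = SFCypet-SUMO1-SFYpet substrate at 25 nM | doses = one dose per compound, 10 µM, 0.5% DMSO | incubation = enzyme reaction for 50 min at room temperature, dark | measured by = FRET, CFP and YFP emission | controls = no-enzyme low, enzyme-DMSO high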
# MPTP inh: inhibitors of mitochondrial permeability transition pore. 1.4% of 360,000 active. AID 602449. isolated mouse mitochondria, Ca2+ swelling absorbance, 30 min. inhibition, % at 10 µM;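 active means inhibition of 50% or more, scaled per plate between neutral and stimulator controls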;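 further: 0% = DMSO wells given calcium and 100% = 1 mM EGTA wells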
# NR3A LBD binder: NR3A (human) ligand-binding domain modulation | NR3A LBD differential scanning fluorimetry, Tm shift; 0% = protein alone, 100% = glycine-bound protein | AID 1259313 | Tm shift relative to glycine control, % at 25 µM | 2.5% of 340,000 active;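 active means melting temperature shift of at least 10% of the positive control shift, at one fixed dose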
# EBI2 block: EBI2 (human) antagonism; inhibition, % at 5 µM; EBI2 beta-arrestin recruitment, luminescence, 7a,25-OHC stimulated; AID 651636; 0.81% of 360,000 active; P32249; in the data active means inhibition above about 38%;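 further: enzyme fragment complementation signal reports receptor beta-arrestin coupling in cells; 0% = agonist plus DMSO wells and 100% = wells without agonist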
# Target sequence (P32249 whole entry, looked up, the tested form may be a part): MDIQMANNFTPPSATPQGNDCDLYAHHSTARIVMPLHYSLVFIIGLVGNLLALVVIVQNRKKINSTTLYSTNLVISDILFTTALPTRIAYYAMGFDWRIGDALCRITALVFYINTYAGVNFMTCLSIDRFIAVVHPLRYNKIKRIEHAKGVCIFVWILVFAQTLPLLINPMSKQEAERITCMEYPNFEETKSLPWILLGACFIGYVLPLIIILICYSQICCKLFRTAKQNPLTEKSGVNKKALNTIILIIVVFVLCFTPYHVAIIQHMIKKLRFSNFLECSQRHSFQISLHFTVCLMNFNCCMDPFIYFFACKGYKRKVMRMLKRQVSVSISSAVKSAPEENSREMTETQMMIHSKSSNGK
# An asterisk follows results filed as active; · = no result given; ! = a repeat was not active.
SMILES,SENP1 FRET inh,MPTP inh,NR3A LBD binder,EBI2 block
Cc1ccc(/C=C/C(=O)NCCc2ccccc2)o1,-9,0,0,6
CCOc1ccc(NC(=O)c2ccc(NC(=S)NC3CCCCC3)cc2)cc1,2,3,28*,-1
O=c1cc(CN2CCN(S(=O)(=O)c3ccccc3[N+](=O)[O-])CC2)nc2sccn12,-13,-1,-1,-5
O=C(Nc1ccc2oc(-c3ccccc3)nc2c1)c1cccs1,0,-1,11*,6
Cc1cccc(-c2cc3c(nn2)-c2ccccc2C3=O)c1,1,0,3,31
O=C(N/N=C1/SCC(=O)N1Cc1ccco1)c1ccccc1F,2,1,16*,-5
O=C1C=CC2(C=C1)O[C@H](Cc1ccccc1)[C@@H](Cc1ccccc1)O2,3,-2,0,85*
O=C(CN(CC1CCCO1)C(=O)CNS(=O)(=O)c1ccccc1)NCCc1ccccc1 (stereo unspecified),1,-1,-1,-10
CN1CCN(S(=O)(=O)c2ccc(Cl)cc2)CC1,-2,0,14*!,1
O=C(Nc1ccc(O)cc1)c1cccc(Oc2ccc([N+](=O)[O-])cc2)c1,3,0,32*,1
CN1C(=O)c2ccc(NC(=O)c3c(C(=O)O)cccc3[N+](=O)[O-])cc2C1=O,23,0,-2,-1
Cn1cnc2c1c(=O)[nH]c(=O)n2Cc1ccccc1,-5,1,10*,-1
COc1ccc(S(=O)(=O)N2CCOCC2)cc1NC(=O)CN1CCC(Cc2ccccc2)CC1,4,8,-6,18
O=S(=O)(c1ccc2c(c1)OCCO2)N1CCN(S(=O)(=O)c2ccccn2)CC1,0,0,2,-3
O=C(COC(=O)c1cccs1)Nc1nnc(-c2ccccc2)o1,-3,-1,0,-2
COc1ccc(NC(=O)COc2ccc(C)cc2)c([N+](=O)[O-])c1,·,·,13*,·
C=C(CN(C)C)C(=O)c1ccc(OC2OC(COC(C)=O)C(OC(C)=O)C(OC(C)=O)C2OC(C)=O)cc1 (stereo unspecified),2,-2,-1,72*
Cc1ccc(C)c(COC(=O)CCN=C2NS(=O)(=O)c3ccccc32)c1,2,0,4,4
CC(C)(C)C(=O)/C=C/c1ccc(Oc2ccccc2)cc1,1,1,10*,8
O=C(NC(=S)Nc1nc(-c2ccccc2)cs1)c1cccnc1,-1,2,-24,7
Cc1occc1C(=O)N1CCN(c2ccccc2)CC1,-3,2,12*,-1
C=CCN1CC(O)=C(c2nc3ccccc3[nH]2)C1=N,0,0,1,-13
CCNC(=S)Nc1ccc2ncoc2c1,-1,0,0,-4
CCc1ccc(OCc2ccc(C(=O)OC)o2)cc1,1,0,1,-8
Cc1ccc(C)c(-c2cc(C(=O)Nc3cccnc3)c3ccccc3n2)c1,0,0,11*,2
SMILES,SENP1 FRET inh,MPTP inh,NR3A LBD binder,EBI2 block
C/C(=N\Nc1cc(-c2ccccc2)nc(-c2ccccc2)n1)c1ccc(O)c(C)c1,-2,6,28*,51*
CCc1nn2c(=O)cc(COC(=O)c3ccc(SC)cc3OC)nc2s1,1,-3,1,13
CCOc1ccc(S(=O)(=O)N2CCC(C(=O)NCc3ccccn3)CC2)cc1,1,1,0,0
C=CCNc1nc(NCc2cccc(OC)c2)c2sc(-c3ccccc3)cc2n1,-12,5,·,57*
CC(=O)[C@H]1CC[C@H]2[C@@H]3C=CC4=CC(=O)CC[C@@]4(C)[C@@H]3CC[C@]12C,-3,-2,-2,10
O=C1Oc2ccccc2C2(O)C3CCCCCC3C12 (stereo unspecified),4,0,-1,0
COc1ccc(S(=O)(=O)NNC(=O)c2cc3cc4ccccc4nc3s2)cc1,0,1,29*,-4
COc1ccc(C)cc1NS(=O)(=O)c1ccc(NC(=O)CN(c2cc([N+](=O)[O-])ccc2C)S(C)(=O)=O)cc1,2,-1,20*,15
CN(C(=O)c1ccc(NC(=O)Cc2ccc(NC(=O)C3CCN(S(=O)(=O)c4cccc([N+](=O)[O-])c4)CC3)cc2)cc1)C1CCCC1,5,2,10*,-7
Cc1cc(C(=O)N/N=C\c2cc(C(C)(C)C)ccc2O)n[nH]1,-1,2,-8,-2
O=c1c2c(ncn2C2CCCC2)n(Cc2ccccc2)c(=O)n1CCOc1ccccc1,0,6,15*,6
CC(=O)n1c2ccccc2c2nc3ccccc3nc21,-1,0,0,-13
CN(CCc1ccccc1)C(=O)c1ccc(NC(=O)Cc2ccc(NC(=O)C3CCCN(C(=O)CCc4ccccc4)C3)cc2)cc1 (stereo unspecified),-2,4,11*,21
CCCCNc1nc(Nc2ccc(C)c(Cl)c2)c2cnn(C)c2n1,2,0,15*,19
Cc1ccc(-c2cc(C(=O)N/N=C/c3ccccc3O)n[nH]2)o1,-39,-1,31*,-4
C[C@H](CO)N1C[C@H](C)[C@H](CN(C)C(=O)Nc2ccc(F)cc2)OCc2cnnn2CCCC1=O,2,-1,·,1
O=C(OCCOc1cccc(Cl)c1)c1cc(S(=O)(=O)N2CCCCC2)ccc1N1CCOCC1,0,4,3,36
CSCCC(NC(=O)c1ccccc1C)C(=O)O (stereo unspecified),0,-1,1,1
O=C(NCc1ccco1)C1CCCN(c2nnc(-n3cccc3)s2)C1 (stereo unspecified),-4,0,-2,0
Cc1cc(=O)n2[nH]c(SCc3ccccc3Cl)nc2n1,-2,2,18*,-1
Cc1cc(C)c2c(=O)n(CC(=O)NCCCN3CCN(c4ccccc4F)CC3)sc2n1,·,·,3,·
O=C(Cc1ccc(F)cc1)Nc1nnc(SCC(=O)NC2CCCC2)s1,0,1,-1,-11
Cc1cc(C(=O)N/N=C/c2cc(Cl)cc([N+](=O)[O-])c2O)c2ccccc2n1,10,7,1,54*
O=C(Nc1ccccc1O)c1ccccc1O,2,29,15*,-7
COc1ccc2[nH]cc(CCNC(=O)c3ccc([N+](=O)[O-])cc3)c2c1,3,0,12*,12
O=C(Cn1cnc2ccc(Cl)cc2c1=O)NC1CCS(=O)(=O)C1 (stereo unspecified),-4,0,-2,5
CC1(C)Oc2ccc3ccc(=O)oc3c2/C(=C/Nc2ccccn2)C1=O,-16,4,15*,-12
O=C(COC(=O)c1ccc(F)c(S(=O)(=O)N2CCOCC2)c1)Nc1ccc(Cl)cn1,-3,-3,·,-5
O=C(COC(=O)CCN1C(=O)C2CC=CCC2C1=O)NCCc1ccc(F)cc1 (stereo unspecified),3,0,0,-15
